Assay results reported in ChEMBL document CHEMBL1124476, “1-(2-aminoethyl)-6-aryl-4H- [1,2,4]triazolo[4,3-a][1,4]benzodiazepines with diuretic and natriuretic activity” (J Med Chem, 1989).

Columns and labels:
[1] = Diuretic activity at 40 mg/kg (screening dose-55.2 umol/kg) in […] in a one stage experiment; T/C = urine vol of treated rats / urine vol of control rats; type: functional
Outline: (§1)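 40 mg/kg given by gavage in 25 mL/kg 0.9% saline with 0.5% (carboxymethyl)cellulose. Four rats per agent, two per metabolism cage; 20 controls; 5 h urine. T/C = treated/control urine volume. Stage-1 T/C of 1.66 or more leads to stage 2; product T/C1·T/C2 of 3.34 or more counts as active.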

[2] = Diuretic activity at 40 mg/kg (screening dose-55.2 umol/kg) in […] in a two stage experiment; T/C1.2 = urine vol of treated rats / urine vol of control rats; type: functional; outline: as §1
Rattus norvegicus [3] = species on record: Rattus norvegicus; assay: […]; type: ADME, organism-based, Urine; parameters: dose 10 mg/kg, route oral; details: in vivo, po, 10 mg/kg
Outline: (§2)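 Male Sprague-Dawley rats, about 160 g, fasted 24 h and water withheld 1 1/2 h beforehand; food and water withheld during the test. Dosing by gavage with 25 mL/kg 0.9% saline containing 0.5% (carboxymethyl)cellulose, agent dissolved or suspended. Three cages of two rats each per dose, held in metabolism cages. Urine collected over 5 h. Volume given in mL, Na+ in mequiv. Significance versus control at P < 0.05.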

Rattus norvegicus [4] = species on record: Rattus norvegicus; assay: […]; type: ADME, organism-based, Urine; parameters: dose 100 mg/kg, route oral; details: in vivo, po, 100 mg/kg; outline: as §2
Rattus norvegicus [5] = species on record: Rattus norvegicus; assay: […]; type: ADME, organism-based, Urine; parameters: dose 3 mg/kg, route oral; details: in vivo, po, 3 mg/kg; outline: as §2
Rattus norvegicus [6] = species on record: Rattus norvegicus; assay: […]; type: ADME, organism-based, Urine; parameters: dose 0.3 mg/kg, route oral; details: in vivo, po, 0.3 mg/kg
Outline: (§3)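 Dose-response test in male Sprague-Dawley rats of about 160 g, fasted 24 h, with water withheld 1½ h before and during the test. Each rat got a single gavage of 25 mL/kg 0.9% saline with 0.5% carboxymethylcellulose carrying the agent (0.3–100 mg/kg range). Rats were housed two per metabolism cage, and urine was collected for 5 h. Mean urine volume (mL) was compared with controls (P < 0.05).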

Rattus norvegicus [7] = species on record: Rattus norvegicus; assay: […]; type: ADME, organism-based, Urine; parameters: dose 1 mg/kg, route oral; details: in vivo, po, 1 mg/kg; outline: as §3
Rattus norvegicus [8] = assay: Mean excretion of potassium in conscious rats at a dose of 10 mg/kg given orally; type: ADME, organism-based; parameters: dose 10 mg/kg, route oral; details: in vivo, po
Outline: (§4)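 Secondary dose-response in male Sprague-Dawley rats (~160 g), fasted and hydrated as in the primary screen. Oral gavage at 0.3-100 mg/kg in 25 mL/kg saline/0.5% CMC, three cages of two rats per dose. Urine collected 5 h; Na, K, Cl, HCO3 measured. Values are mean excretion (mequiv), compared with controls at P < 0.05.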

Rattus norvegicus [9] = assay: Mean excretion of potassium in conscious rats at a dose of 100 mg/kg given orally; type: ADME, organism-based; parameters: dose 100 mg/kg, route oral; details: in vivo, po; outline: as §4
Rattus norvegicus [10] = assay: Mean excretion of potassium in conscious rats at a dose of 3.0 mg/kg given orally; type: ADME, organism-based; parameters: dose 3 mg/kg, route oral; details: in vivo, po; outline: as §4
Rattus norvegicus [11] = assay: Mean excretion of potassium in conscious rats at a dose of 30 mg/kg given orally; type: ADME, organism-based; parameters: dose 30 mg/kg, route oral; details: in vivo, po; outline: as §4
Rattus norvegicus [12] = assay: Mean excretion of sodium in conscious rats at a dose of 0.3 mg/kg given orally; type: ADME, organism-based; parameters: dose 0.3 mg/kg, route oral; details: in vivo, po; outline: as §2
Rattus norvegicus [13] = assay: Mean excretion of […] in conscious rats at a dose of 1.0 mg/kg given orally; type: ADME, organism-based; parameters: dose 1 mg/kg, route oral; details: in vivo, po; outline: as §2
Rattus norvegicus [14] = assay: Mean excretion of sodium in conscious rats at a dose of 10 mg/kg given orally; type: ADME, organism-based; parameters: dose 10 mg/kg, route oral; details: in vivo, po; outline: as §2
Rattus norvegicus [15] = assay: Mean excretion of sodium in conscious rats at a dose of 100 mg/kg given orally; type: ADME, organism-based; parameters: dose 100 mg/kg, route oral; details: in vivo, po; outline: as §2
Rattus norvegicus [16] = assay: Mean excretion of sodium in conscious rats at a dose of 3.0 mg/kg given orally; type: ADME, organism-based; parameters: dose 3 mg/kg, route oral; details: in vivo, po; outline: as §2
Rattus norvegicus [17] = assay: Mean excretion of sodium in conscious rats at a dose of 30 mg/kg given orally; type: ADME, organism-based; parameters: dose 30 mg/kg, route oral; details: in vivo, po; outline: as §2
Rattus norvegicus [18] = assay: Mean excretion of chloride in conscious rats at a dose of 1.0 mg/kg given orally; type: ADME, organism-based; parameters: dose 1 mg/kg, route oral; details: in vivo, po; outline: as §4
Rattus norvegicus [19] = assay: Mean excretion of chloride in conscious rats at a dose of 10 mg/kg given orally; type: ADME, organism-based; parameters: dose 10 mg/kg, route oral; details: in vivo, po; outline: as §4
Rattus norvegicus [20] = assay: Mean excretion of chloride in conscious rats at a dose of 100 mg/kg given orally; type: ADME, organism-based; parameters: dose 100 mg/kg, route oral; details: in vivo, po; outline: as §4
Rattus norvegicus [21] = assay: Mean excretion of chloride in conscious rats at a dose of 30 mg/kg given orally; type: ADME, organism-based; parameters: dose 30 mg/kg, route oral; details: in vivo, po; outline: as §4
Rattus norvegicus [22] = assay: Mean excretion of chloride in conscious rats at a dose of 3.0 mg/kg given orally; type: ADME, organism-based; parameters: dose 3 mg/kg, route oral; details: in vivo, po; outline: as §4
Rattus norvegicus [23] = assay: Mean excretion of Cl- in conscious rats at a dose of 0.3 mg/kg given orally; type: ADME, organism-based, Urine; parameters: dose 0.3 mg/kg, route oral; details: in vivo, po; outline: as §3
Rattus norvegicus [24] = assay: Mean excretion of potassium in conscious rats at a dose of 1.0 mg/kg given orally; type: ADME, organism-based; parameters: dose 1 mg/kg, route oral; details: in vivo, po; outline: as §4
Rattus norvegicus [25] = assay: Mean excretion of potassium in conscious rats at a dose of 0.3 mg/kg given orally; type: ADME, organism-based; parameters: dose 0.3 mg/kg, route oral; details: in vivo, po; outline: as §4
[26] = Diuretic activity at 40 mg/kg (screening dose-90.5 uM/Kg) in […] in a two stage experiment; T/C1.2 = urine vol of treated rats / urine vol of control rats; type: functional; outline: as §1
[27] = Diuretic activity at 40 mg/kg (screening dose-84.7 umol/kg) in […] in a one stage experiment; T/C = urine vol of treated rats / urine vol of control rats; type: functional; outline: as §1
Rattus norvegicus [28] = species on record: Rattus norvegicus; assay: […]; type: ADME, organism-based, Urine; parameters: dose 30 mg/kg, route oral; details: in vivo, po, 30 mg/kg; outline: as §2
Canis familiaris [29] = assay: Effect of compound on urinary volume after infusion with 10 mg/kg/hr fose into renal artery of anesthetized dogs; type: ADME, organism-based, Canis lupus familiaris, Urine; details: dog, in vivo
Outline: (§5)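 Anesthetized dogs; drug added to saline pumped at 0.3 mL/min through a needle into one renal artery, contralateral kidney as control. 10 mg/kg per h, with 30-60 min stabilization first. Urine volume and GFR (inulin clearance) taken before and after infusion; means ± SEM in mL/min, N = 5, P < 0.05.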

Canis familiaris [30] = assay: Effect of compound on urinary volume before infusion with 10 mg/kg/hr fose into renal artery of anesthetized dogs; type: ADME, organism-based, Canis lupus familiaris, Urine; details: dog, in vivo; outline: as §5
Canis familiaris [31] = assay: Effect of compound on glomerular filtration rate after infusion with 10 mg/kg/hr fose into renal artery of anesthetized dogs; type: ADME, organism-based, Canis lupus familiaris; details: dog, in vivo; outline: as §5
Canis familiaris [32] = assay: Effect of compound on glomerular filtration rate before infusion with 10 mg/kg/hr fose into renal artery of anesthetized dogs; type: ADME, organism-based, Canis lupus familiaris; details: dog, in vivo; outline: as §5
[33] = Diuretic activity at 40 mg/kg (screening dose-90.5 umol/kg) in […] in a two stage experiment; T/C1.2 = urine vol of treated rats / urine vol of control rats; type: functional; outline: as §1
[34] = Diuretic activity at 40 mg/kg (screening dose-90.5 umol/kg) in […] in a one stage experiment; T/C = urine vol of treated rats / urine vol of control rats; type: functional; outline: as §1

CN(C)CCc1nnc2n1-c1ccc(Cl)cc1C(c1ccccc1)=NC2
T/C 1 [1]: 1.66 | T/C 1.2 [2]: 3.04

COc1cccc(C(CN(C)C)c2nnc3n2-c2ccc(Cl)cc2C(c2ccccc2)=NC3)c1 (stereo not drawn)
Mean urine volume (Rattus norvegicus [3]): 5.99 mL | Mean urine volume (Rattus norvegicus [4]): 12.03 mL | Mean urine volume (Rattus norvegicus [5]): 4.29 mL | Mean urine volume (Rattus norvegicus [6]): 3.37 mL | Mean urine volume (Rattus norvegicus [7]): 3.74 mL | Mean excretion of K+ (Rattus norvegicus [8]): 0.17 m equiv | Mean excretion of K+ (Rattus norvegicus [9]): 0.3 m equiv | Mean excretion of K+ (Rattus norvegicus [10]): 0.17 m equiv | Mean excretion of K+ (Rattus norvegicus [11]): 0.24 m equiv | Mean excretion of Na+ (Rattus norvegicus [12]): 0.52 m equiv | Mean excretion of Na+ (Rattus norvegicus [13]): 0.64 m equiv | Mean excretion of Na+ (Rattus norvegicus [14]): 1.13 m equiv | Mean excretion of Na+ (Rattus norvegicus [15]): 1.76 m equiv | Mean excretion of Na+ (Rattus norvegicus [16]): 0.79 m equiv | Mean excretion of Na+ (Rattus norvegicus [17]): 1.99 m equiv | Mean excretion of Cl- (Rattus norvegicus [18]): 0.72 m equiv | Mean excretion of Cl- (Rattus norvegicus [19]): 1.11 m equiv | Mean excretion of Cl- (Rattus norvegicus [20]): 1.8 m equiv | Mean excretion of Cl- (Rattus norvegicus [21]): 1.99 m equiv | Mean excretion of Cl- (Rattus norvegicus [22]): 0.78 m equiv | Mean excretion of Cl- (Rattus norvegicus [23]): 0.59 m equiv | Mean excretion of K+ (Rattus norvegicus [24]): 0.21 m equiv | Mean excretion of K+ (Rattus norvegicus [25]): 0.22 m equiv | T/C 1.2 [26]: 7.31 | T/C 1 [27]: 3.18 | Mean urine volume (Rattus norvegicus [28]): 12.21 mL

CN(C)CC(c1ccccc1)c1nnc2n1-c1ccc(Cl)cc1C(c1ccccc1)=NC2 (stereo not drawn)
Mean urine volume (Rattus norvegicus [3]): 6.7 mL | Mean urine volume (Rattus norvegicus [4]): 9.54 mL | Mean urine volume (Rattus norvegicus [5]): 5.36 mL | Mean urine volume (Rattus norvegicus [6]): 4.15 mL | Mean urine volume (Rattus norvegicus [7]): 4.47 mL | Mean excretion of K+ (Rattus norvegicus [8]): 0.22 m equiv | Mean excretion of K+ (Rattus norvegicus [9]): 0.27 m equiv | Mean excretion of K+ (Rattus norvegicus [10]): 0.22 m equiv | Mean excretion of K+ (Rattus norvegicus [11]): 0.27 m equiv | Mean excretion of Na+ (Rattus norvegicus [12]): 0.74 m equiv | Mean excretion of Na+ (Rattus norvegicus [13]): 0.81 m equiv | Mean excretion of Na+ (Rattus norvegicus [14]): 1.15 m equiv | Mean excretion of Na+ (Rattus norvegicus [15]): 1.51 m equiv | Mean excretion of Na+ (Rattus norvegicus [16]): 0.82 m equiv | Mean excretion of Na+ (Rattus norvegicus [17]): 1.8 m equiv | Urinary volume (Canis familiaris [29]): 0.9 mL/min | Urinary volume (Canis familiaris [30]): 0.2 mL/min | Mean excretion of Cl- (Rattus norvegicus [18]): 0.81 m equiv | Mean excretion of Cl- (Rattus norvegicus [19]): 1.16 m equiv | Mean excretion of Cl- (Rattus norvegicus [20]): 1.26 m equiv | Mean excretion of Cl- (Rattus norvegicus [21]): 1.72 m equiv | Mean excretion of Cl- (Rattus norvegicus [22]): 0.89 m equiv | Mean excretion of Cl- (Rattus norvegicus [23]): 0.73 m equiv | Mean excretion of K+ (Rattus norvegicus [24]): 0.25 m equiv | GFR (Canis familiaris [31]): 18 mL/min | GFR (Canis familiaris [32]): 23 mL/min | Mean excretion of K+ (Rattus norvegicus [25]): 0.25 m equiv | T/C 1.2 [33]: 5.27 | T/C 1 [34]: 2.1 | Mean urine volume (Rattus norvegicus [28]): 12 mL
